ChEMBL document CHEMBL1140439, “Pharmacophore modeling, docking, and principal component analysis based clustering: combined computer-assisted approaches to identify new inhibitors of the human rhinovirus coat protein” (J Med Chem, 2005)

What was measured:
[1] = Percent toxicity at 100 ug/mL on OH-I cells; range 50-100 %; assay type: functional, Homo sapiens
Summary of the method: (§1)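 Static toxicity test on uninfected OH-I monolayers at or near 100% confluency, in 2% McCoy's with 0.25% DMSO. Compound given at the three highest concentrations (100, 32, 10 ug/mL). Monolayer reduction was scored against cell control; 50% or greater reduction counted as cytotoxic.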

WI-38 [2] = experiment: Effective concentration dissolved in DMSO against HRV serotype 39 in WI-38 cells by multiple-cycle CPE inhibition assay; microscopic; assay type: functional, cell-based; conditions: Homo sapiens
Summary of the method: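 Multiple-cycle CPE assay with HRV serotype 39 on 100% confluent WI-38 fibroblasts in 5% EMEM, 0.5% DMSO final. Triplicate monolayers received compound at 32, 10, 3.2, 1.0, 0.1 ug/mL plus three serial log virus dilutions. Read only microscopically (staining too weak) after virus controls reached 80–100% CPE at 32–320 TCID50. EC50 is the concentration giving 50% CPE inhibition.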

[3] = Effective concentration dissolved in DMSO against HRV serotype 39 in OH-I cells by multiple-cycle CPE inhibition assay; spectrophotometric; assay type: functional, cell-based, Homo sapiens
Summary of the method: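 HRV serotype 39 CPE inhibition assay in triplicate 85% confluent OH-I monolayers, 2% McCoy's, 0.25% DMSO final, compound at 100–0.1 ug/mL. Once virus controls reached 80–100% CPE (32–320 TCID50), cells were stained with 0.4% crystal violet for 20–30 min at room temperature, destained with 30% methanol/10% acetic acid, and OD read at 550 nm. EC50 is the concentration giving a 50% OD increase versus virus control, from Chou–Chou dose-effect analysis.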

[4] = Effective concentration dissolved in DMSO against HRV serotype 39 in OH-I cells by multiple-cycle CPE inhibition assay; microscopic; assay type: functional, cell-based, Homo sapiens
Summary of the method: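 Multiple-cycle CPE inhibition assay, HRV serotype 39 (ATCC), 85% confluent OH-I monolayers in 2% McCoy's, 0.25% DMSO final. Triplicate wells received compound then three serial log virus dilutions. EC50 taken as the concentration giving 50% CPE inhibition.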

[5] = Percent toxicity at 32 ug/mL on OH-I cells; range 50-100 %; assay type: functional, Homo sapiens; summary of the method: as §1
[6] = Percent toxicity at 10 ug/mL on OH-I cells; assay type: functional, Homo sapiens; summary of the method: as §1
WI-38 [7] = experiment: Cytostatic concentration against WI-38 cells; assay type: functional, Homo sapiens
[8] = Percent toxicity at 10 ug/mL on OH-I cells; range 50-100 %; assay type: functional, Homo sapiens; summary of the method: as §1
WI-38 [9] = experiment: Percent toxicity at 32 ug/mL on WI-38 cells; assay type: functional, Homo sapiens
Summary of the method: (§2)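 Static toxicity test on uninfected WI-38 monolayers at or near 100% confluency, in 5% EMEM with 0.5% DMSO. Compound given at the three highest concentrations (32, 10, 3.2 ug/mL). Monolayer reduction was scored against cell control; 50% or greater reduction counted as cytotoxic.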

WI-38 [10] = experiment: Percent toxicity at 10 ug/mL on WI-38 cells; assay type: functional, Homo sapiens; summary of the method: as §2

| Structure (SMILES) | Toxicity [1] | EC50 (WI-38 [2]) | EC50 [3] | EC50 [4] | Toxicity [5] | Toxicity [6] | Cytostatic concentration (WI-38 [7]) | Toxicity [8] | Toxicity (WI-38 [9]) | Toxicity (WI-38 [10]) |
| --- | --- | --- | --- | --- | --- | --- | --- | --- | --- | --- |
| COC(=O)c1ccc(CSc2nnc(-c3ccc4ncccc4c3)n2C)cc1 | 30% | < 82 µM | 88.4 µM | 142 µM |  |  |  |  |  |  |
| CC1(C)CCc2cc(CN3CCN(c4ccc(C(F)(F)F)cn4)CC3)ccc2O1 | 100% | 165 µM | 17 µM | 15 µM | 100% | 30% |  |  |  |  |
| CCOC(=O)/C=C/[C@H](C[C@@H]1CCNC1=O)NC(=O)[C@@H](CC(=O)[C@@H](NC(=O)c1cc(C)on1)C(C)C)Cc1ccc(F)cc1 [RUPINTRIVIR] |  |  |  |  |  |  | >100 µg/mL |  |  |  |
| O=C(Nc1ccc(SC(F)(F)F)cc1)Nc1ccc(-n2ccc(C(F)(F)F)n2)cc1 | 100% | 11.2 µM | 246 µM | 247 µM | 100% |  |  | 100% | <=50% | <=50% |
| CC1(C)CCc2cc(CN3CCN(c4ncc(C(F)(F)F)cc4Cl)CC3)ccc2O1 | 100% | < 72.7 µM | 32.1 µM | 35.7 µM | 100% | 30% |  |  |  |  |
| COc1cc2c(cc1OC)C(C)N(C(=O)Nc1ccc(OC(F)(F)F)cc1)CC2 (stereo not drawn) | 100% | < 78 µM | 4.9 µM | 121 µM | 100% |  |  | 100% |  |  |
| Cc1csc2c(N3CCN(C(=O)Nc4ccc(OC(F)(F)F)cc4)CC3)ncnc12 | 100% | 48 µM | 4.3 µM | 7.3 µM | 100% |  |  | 100% |  |  |
| Cc1cc(CCCOc2c(C)cc(-c3noc(C(F)(F)F)n3)cc2C)on1 [PLECONARIL] |  |  |  |  |  |  | 30 µg/mL |  |  |  |
